The source of these data is ChEMBL document CHEMBL1149569, “Aminopyrrolidineamide inhibitors of site-1 protease” (Bioorg Med Chem Lett, 2007).

Activity calls are given as the source filed them. The rule behind the calls is not given here.

In data set [1] the target is T1, Membrane-bound transcription factor site-1 protease (Homo sapiens, UniProt Q14703).
T1 sequence (Q14703 whole entry): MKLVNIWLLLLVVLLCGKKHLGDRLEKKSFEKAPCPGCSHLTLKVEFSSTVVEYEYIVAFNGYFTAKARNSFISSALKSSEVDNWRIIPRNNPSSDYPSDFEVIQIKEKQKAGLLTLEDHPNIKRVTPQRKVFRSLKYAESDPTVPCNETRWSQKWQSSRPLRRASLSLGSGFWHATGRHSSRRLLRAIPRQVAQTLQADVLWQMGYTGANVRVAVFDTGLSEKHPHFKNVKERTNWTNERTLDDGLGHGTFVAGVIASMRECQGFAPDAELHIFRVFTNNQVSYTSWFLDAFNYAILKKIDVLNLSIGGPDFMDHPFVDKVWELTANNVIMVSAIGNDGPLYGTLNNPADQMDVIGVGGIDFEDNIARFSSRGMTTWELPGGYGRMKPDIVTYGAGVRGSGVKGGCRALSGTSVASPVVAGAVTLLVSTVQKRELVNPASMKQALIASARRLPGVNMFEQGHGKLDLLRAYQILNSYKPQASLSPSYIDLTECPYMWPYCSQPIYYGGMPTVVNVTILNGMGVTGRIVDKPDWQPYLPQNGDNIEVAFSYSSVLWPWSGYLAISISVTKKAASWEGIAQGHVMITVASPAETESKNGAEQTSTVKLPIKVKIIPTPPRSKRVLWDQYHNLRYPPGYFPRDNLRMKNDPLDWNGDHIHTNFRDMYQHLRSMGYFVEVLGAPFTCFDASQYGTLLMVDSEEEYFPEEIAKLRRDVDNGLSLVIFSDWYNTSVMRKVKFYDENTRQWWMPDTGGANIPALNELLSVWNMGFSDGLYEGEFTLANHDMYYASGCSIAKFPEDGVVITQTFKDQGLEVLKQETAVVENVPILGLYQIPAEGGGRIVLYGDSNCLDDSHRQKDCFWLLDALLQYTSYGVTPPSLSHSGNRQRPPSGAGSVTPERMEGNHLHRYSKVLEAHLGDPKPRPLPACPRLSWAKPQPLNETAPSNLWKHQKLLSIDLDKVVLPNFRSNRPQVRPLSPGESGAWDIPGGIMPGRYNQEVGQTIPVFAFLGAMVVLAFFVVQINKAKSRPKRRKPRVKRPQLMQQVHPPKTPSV
Put plainly: Inhibition of human S1P expressed in CHOK1 cells. The class given is cell-based, CHO-K1.

The test system of data set [2] is HepG2. Put plainly: Inhibition of LDL receptor gene expression in HepG2 cells. Type of data set: functional, cell-based. To be noted: Homo sapiens.
The test system of data set [3] is Mus musculus. The data set is described as follows: Antilipogenic activity in CD1 mouse assessed as reduction of fatty acid synthase gene expression at 10 mg/kg, ip every 6 hrs for 24 hrs. Type of data set: functional. Set-up: scale not given: the % may be the effect or the level left. As to conditions: route intraperitoneal. An outline of the steps:
(§1)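 Male CD1 mice, n = 5 per group, given 10 or 30 mg/kg/dose intraperitoneally every 6 h for 24 h (acute 24 h efficacy). Hepatic HMG-CoA synthase, fatty acid synthase and LDL receptor gene expression were measured in liver tissue samples. Cholesterol and fatty acid synthetic pathway activity was measured in the animals.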

Data set [4] has as its system HepG2. Put plainly: Inhibition of proteolytic processing of SREBP in HepG2 cells at 10 uM. Type of data set: functional, cell-based. As to conditions: Homo sapiens. An outline of the steps:
(§2)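 Hep-G2 human liver cells in culture were treated at 10 µM. SREBP proteolytic processing and nuclear translocation were then assessed.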

Data set [5] deals with Mus musculus. Put plainly: Antilipogenic activity in CD1 mouse assessed as reduction of LDL receptor gene expression at 30 mg/kg, ip every 6 hrs for 24 hrs. Set-up: scale not given: the % may be the effect or the level left. The class given is functional. As to conditions: route intraperitoneal. An outline of the steps: as §1
Data set [6] can be described thus: Oral bioavailability in rat. The class given is ADME, organism-based. To be noted: in vivo.
The next data set concerns the target Coagulation factor X (Homo sapiens, UniProt P00742). Put plainly: Inhibition of factor 10a.
The subject of data set [7] is Liver. The data set is described as follows: Inhibition of fatty acid synthesis in rat liver at 10 uM. The class given is functional.
Data set [8] relates to HepG2. Put plainly: Inhibition of fatty acid synthesis in HepG2 cells at 10 uM. The class given is functional. As to conditions: Homo sapiens.
The subject of data set [9] is Mus musculus. The data set is described as follows: Antilipogenic activity in CD1 mouse assessed as inhibition of cholesterol synthetic pathway at 30 mg/kg, ip every 6 hrs for 24 hrs. On the set-up: scale not given: the % may be the effect or the level left. The class given is functional. As to conditions: route intraperitoneal. An outline of the steps: as §1
The test system of data set [10] is Mus musculus. Put plainly: Antilipogenic activity in CD1 mouse assessed as inhibition of fatty acid synthetic pathway at 30 mg/kg, ip every 6 hrs for 24 hrs. On the set-up: scale not given: the % may be the effect or the level left. To be noted: route intraperitoneal. The class given is functional. An outline of the steps:
as §1

Data set [11] relates to Mus musculus. The data set is described as follows: Antilipogenic activity in CD1 mouse assessed as inhibition of cholesterol synthetic pathway at 10 mg/kg, ip every 6 hrs for 24 hrs. The class given is functional. Set-up: scale not given: the % may be the effect or the level left. To be noted: route intraperitoneal. The procedure, abridged: as §1
Another data set deals with Hepatocyte. The data set is described as follows: Reduction of fatty acid synthase expression in mouse hepatocytes. The class given is functional, cell-based.
Data set [12] has as its system Mus musculus. The data set is described as follows: Antilipogenic activity in CD1 mouse assessed as reduction of HMG-CoA synthase gene expression at 30 mg/kg, ip every 6 hrs for 24 hrs. Type of data set: functional. Set-up: scale not given: the % may be the effect or the level left. As to conditions: route intraperitoneal. An outline of the steps:
as §1

In data set [13] the test system is HepG2. The data set is described as follows: Inhibition of nuclear translocation of SREBP in HepG2 cells at 10 uM. Type of data set: functional, cell-based. As to conditions: Homo sapiens. An outline of the steps: as §2
The nature of data set [14]: Plasma clearance in rat. The class given is ADME, organism-based.
The test system of data set [15] is Liver. Put plainly: Inhibition of cholesterol synthesis in rat liver. Type of data set: functional, tissue-based.
In another data set the test system is Hep-G2 (Homo sapiens). Put plainly: Reduction of HMG-CoA synthase expression in human Hep-G2 cells.
In data set [16] the test system is Mus musculus. Put plainly: Antilipogenic activity in CD1 mouse assessed as reduction of HMG-CoA synthase gene expression at 10 mg/kg, ip every 6 hrs for 24 hrs. The class given is functional. Set-up: scale not given: the % may be the effect or the level left. As to conditions: route intraperitoneal. An outline of the steps:
as §1

Data set [17] relates to HepG2. Put plainly: Inhibition of cholesterol synthesis in HepG2 cells. Type of data set: functional, cell-based. As to conditions: Homo sapiens.
In data set [18] the test system is Liver. Put plainly: Reduction of fatty acid synthase expression in mouse liver. Type of data set: functional, tissue-based.
Data set [19] relates to Mus musculus. Put plainly: Antilipogenic activity in CD1 mouse assessed as reduction of fatty acid synthase gene expression at 30 mg/kg, ip every 6 hrs for 24 hrs. The class given is functional. On the set-up: scale not given: the % may be the effect or the level left. To be noted: route intraperitoneal. An outline of the steps:
as §1

Data set [20] has as its system Mus musculus. The data set is described as follows: Antilipogenic activity in CD1 mouse assessed as inhibition of fatty acid synthetic pathway at 10 mg/kg, ip every 6 hrs for 24 hrs. The class given is functional. As to conditions: route intraperitoneal. Set-up: scale not given: the % may be the effect or the level left. An outline of the steps: as §1
The target in data set [21] is Low-density lipoprotein receptor (Homo sapiens) (UniProt P01130). Put plainly: Inhibition of LDL receptor-mediated LDL internalization in HepG2 cells. Type of data set: cell-based.
The test system of data set [22] is Liver. The data set is described as follows: Reduction of HMG-CoA synthase expression in mouse liver. The class given is functional, tissue-based.
Data set [23] concerns the target Urokinase-type plasminogen activator (Homo sapiens, UniProt P00749). Put plainly: Inhibition of urokinase.

Coagulation factor X, sequence (P00742 41-179 limits assumed): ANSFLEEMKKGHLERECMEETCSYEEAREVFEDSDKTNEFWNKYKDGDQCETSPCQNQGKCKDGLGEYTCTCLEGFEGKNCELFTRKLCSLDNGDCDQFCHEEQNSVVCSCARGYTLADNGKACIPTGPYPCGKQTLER
Coagulation factor X, sequence (P00742 235-488 limits assumed): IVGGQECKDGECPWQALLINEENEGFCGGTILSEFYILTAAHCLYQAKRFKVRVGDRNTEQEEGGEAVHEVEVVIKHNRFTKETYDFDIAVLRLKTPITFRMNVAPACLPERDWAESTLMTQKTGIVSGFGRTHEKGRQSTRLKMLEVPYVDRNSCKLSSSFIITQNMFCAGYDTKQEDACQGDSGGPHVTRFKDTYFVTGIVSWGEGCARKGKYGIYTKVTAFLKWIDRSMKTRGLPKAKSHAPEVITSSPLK
Low-density lipoprotein receptor (Homo sapiens), sequence (P01130 whole entry): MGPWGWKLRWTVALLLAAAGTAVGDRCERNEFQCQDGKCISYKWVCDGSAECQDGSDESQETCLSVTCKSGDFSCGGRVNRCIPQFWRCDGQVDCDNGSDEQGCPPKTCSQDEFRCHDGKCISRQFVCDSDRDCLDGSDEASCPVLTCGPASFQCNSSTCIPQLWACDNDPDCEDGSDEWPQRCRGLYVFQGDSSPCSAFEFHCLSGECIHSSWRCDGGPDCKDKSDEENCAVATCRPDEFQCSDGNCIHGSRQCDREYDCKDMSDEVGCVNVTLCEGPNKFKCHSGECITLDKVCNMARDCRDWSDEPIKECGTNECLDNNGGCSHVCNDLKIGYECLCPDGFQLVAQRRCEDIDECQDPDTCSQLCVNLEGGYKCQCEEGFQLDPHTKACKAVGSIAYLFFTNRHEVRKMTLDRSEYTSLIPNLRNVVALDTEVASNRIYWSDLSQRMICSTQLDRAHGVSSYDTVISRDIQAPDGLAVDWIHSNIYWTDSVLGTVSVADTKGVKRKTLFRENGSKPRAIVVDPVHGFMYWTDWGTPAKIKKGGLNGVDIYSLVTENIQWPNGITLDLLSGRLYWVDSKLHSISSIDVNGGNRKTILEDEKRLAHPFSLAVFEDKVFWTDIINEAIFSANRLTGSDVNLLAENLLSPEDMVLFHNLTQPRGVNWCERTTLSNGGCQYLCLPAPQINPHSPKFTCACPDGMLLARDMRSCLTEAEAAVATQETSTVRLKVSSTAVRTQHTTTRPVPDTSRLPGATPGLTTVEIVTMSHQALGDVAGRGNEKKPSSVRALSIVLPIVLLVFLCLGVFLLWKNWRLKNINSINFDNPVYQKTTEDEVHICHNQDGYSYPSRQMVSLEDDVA

As for `COc1ccccc1CCN(C(=O)c1ccc(OCc2ccccc2)cc1)C1CCNC1` (centres undefined), in [1], the half-maximal inhibitory concentration (IC50) is 310 nM.
Same read-out and setting: the value for `CC(C)Oc1ccc(C(=O)N(CCc2ccccc2Cl)C2CCSC2)cc1` (centres undefined) was above 30000 nM; that for `O=C(c1ccc(CN2CCCCC2)cc1)N(CCc1ccccc1Cl)C1CCOC1` (centres undefined) was above 30000 nM; that for `CCN(CC)Cc1ccc(C(=O)N(CCc2ccccc2OC)C2CCNC2)cc1` (centres undefined) was 540 nM.
`COc1ccccc1CCN(C(=O)c1ccc(CN2CCCCC2)cc1)C1CCNC1` (centres undefined) gave a half-inhibitory concentration (IC50) in data set [1] of 250 nM.
With `O=C(c1ccc(OCc2ccccc2)cc1)N(CCc1ccccc1Cl)C1CCNC1` (centres undefined), the IC50 in data set [1] is 590 nM.
Same read-out and setting: the value for `CC(C)Oc1ccc(C(=O)N(CCc2ccccc2F)C2CCNC2)cc1` (centres undefined) was 9000 nM; that for `CCN(CC)Cc1ccc(C(=O)N(CCc2ccccc2Cl)C2CCNC2)cc1` (centres undefined) was 840 nM; that for `CC(C)Oc1ccc(C(=O)N(CCc2ccccc2Cl)C2CCCNC2)cc1` (centres undefined) was above 30000 nM.
As to `COc1ccccc1CCN(C(=O)c1ccc(CN2CCCC(C(N)=O)C2)cc1)C1CCNC1` (centres undefined), the IC50 in data set [1] was found to be 160 nM.
`CCN(CC)Cc1ccc(C(=O)N(CCc2ccccc2OC)[C@H]2CCNC2)cc1`: the half-maximal inhibitory concentration (IC50) in [1] was 970 nM.
Same read-out and setting: as for `COc1ccccc1CCN(C(=O)c1ccc(CN2CCCC(c3ccccc3C)C2)cc1)C1CCNC1` (centres undefined), the figure is 37 nM; as for `CC(C)Oc1ccc(C(=O)N(CCc2ccccc2Cl)C2CNC2)cc1`, above 30000 nM; as for `Cc1ccccc1C1CCCN(Cc2ccc(C(=O)N(CCc3ccccc3Cl)C3CCNC3)cc2)C1` (centres undefined), 8 nM.
`CCOc1ccccc1CCN(C(=O)c1ccc(CN(CC)CC)cc1)C1CCNC1` (centres undefined): the half-inhibitory concentration (IC50) in data set [1] was 16000 nM.
The same measure, in the same setting: the value for `CCN(CC)Cc1ccc(C(=O)N(CCc2ccccc2C)C2CCNC2)cc1` (centres undefined) was 1600 nM; that for `COC[C@@H]1CCCN1Cc1ccc(C(=O)N(CCc2ccccc2OC)C2CCNC2)cc1` (some centres undefined) was 140 nM.
Still for that read-out and setting: as for `CC(C)Oc1ccc(C(=O)N(CCc2cccc(Cl)c2)C2CCNC2)cc1` (centres undefined), the figure is 9600 nM; as for `COc1ccccc1CCN(C(=O)c1ccc(CN2CC3CCC2C3)cc1)C1CCNC1` (centres undefined), 95 nM.
For `CCN(CC)Cc1ccc(C(=O)N(CCc2ccccc2OC)[C@@H]2CCNC2)cc1`, the outcome (in the data set with HepG2 [2]; in the data set with HepG2 [4]; in the data set on HepG2 [13]; in data set [21]) was Active. For the same compound, the Activity in the data set on Mus musculus [3] is reported as 50%; with Mus musculus [5] it was 35%; in the data set with Mus musculus [9], 80%; in the data set on Mus musculus [10], 80%; in the data set with Mus musculus [11], 50%; in the data set with Mus musculus [12], above 80%. Moreover, the results for the Activity with Mus musculus [16], in the data set on Mus musculus [19] and in the data set with Mus musculus [20] were above 80%, 75% and 50%, respectively. Further, in data set [6], the bioavailability is 5%. The 50% inhibitory concentration (IC50) was found to be 100000 nM against Coagulation factor X, 170 nM in data set [1] and 50000 nM in [23]. Further, the inhibition at 10 µM in the data set with Liver [7] and in the data set on HepG2 [8] was 43% in each case. Also, the EC50 was 2000 nM in the data set on Hepatocyte; 600 nM in the data set with Liver [15]; 300 nM in the data set with Hep-G2 (Homo sapiens); 600 nM with HepG2 [17]; 2000 nM in the data set on Liver [18]; 300 nM in the data set with Liver [22]. Further, the clearance in data set [14] was determined as 75 mL/min/kg.
Compound `COc1ccccc1CCN(C(=O)c1ccc(CN2CC3CCCC2C3)cc1)C1CCNC1` (centres undefined) had a concentration for half-maximal inhibition (IC50) in [1] of 29 nM.
In data set [1], `CC(C)Oc1ccc(C(=O)N(CCc2ccccc2Cl)C2CCN(C)C2)cc1` (centres undefined) had an IC50 above 30000 nM.
Still for that read-out and setting: as for `CC(C)Oc1ccc(C(=O)N(CCc2ccccc2Cl)C2CCNC2)cc1` (centres undefined), the figure is 1400 nM; as for `CC(C)Oc1ccc(C(=O)N(Cc2ccccc2Cl)C2CCNC2)cc1` (centres undefined), above 5000 nM.
The same measure, in the same setting: the value for `O=C(c1ccc(OCc2ccccc2)cc1)N(CCc1cccc(Cl)c1)C1CCNC1` (centres undefined) was 510 nM.
Same read-out and setting: as for `CC(C)Oc1ccc(C(=O)N(CCc2ccccc2Cl)C2CCN(C=O)C2)cc1` (centres undefined), the figure is above 30000 nM; as for `CCN(CC)Cc1ccc(C(=O)N(CCc2c(Cl)cccc2Cl)C2CCNC2)cc1` (centres undefined), 430 nM.
For the compound `COc1ccccc1CCN(C(=O)c1ccc(CN[C@H]2CCCC[C@@H]2O)cc1)C1CCNC1` (some centres undefined), in data set [1], the 50% inhibitory concentration (IC50) was determined as 100 nM.
The compound `CCN(CC)Cc1ccc(C(=O)N(CCc2ccc(Cl)cc2)C2CCNC2)cc1` (centres undefined) showed a 50% inhibitory concentration (IC50) in data set [1] of 3700 nM.
